High-throughput results: PubChem, Johns Hopkins Ion Channel Center
Most compounds without a hit are left out; they make up all but 3% or so of the library.
TRPC4 inh – blocks the mouse TRPC4 cation channel; 300,000 compounds, 0.39% hits; B-score at 10 µM; AID 2247; HEK293 TRPC4beta/mu-opioid, DAMGO-evoked Fluo4 calcium flux; active compounds read low;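 active = B-score over 3 SD under the library average, no early fluorescence shift, positive overall ratio signal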
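System: stable TRPC4beta/mu-opioid receptor HEK293 cells; Dosing: single-point compound dosing; Measured by: Fluo4 Ca2+ flux fluorescence; Read-out basis: per-well B score of integrated baseline-normalized Fluo4 ratio.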
Kir21 inh – blocks the mouse Kir2.1 inward-rectifier potassium channel. P35561. HEK293-Kir2.1, FluxOR thallium flux fluorescence; active compounds read low. B-score at 10 µM. 310,000 compounds, 0.85% hits. AID 1672;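 active = fluorescence ratio B-score at or below minus 3 SD of library scores, with starting-brightness B-score within 2 SD, cut at about -4.2 in these data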;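 also: channel flux triggered by added potassium and thallium sulfate stimulus; B-score of peak minus minimum fluorescence over baseline after thallium stimulus; more negative B-score means stronger Kir2.1 block with less thallium influx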
TRPC4 act – opens the mouse TRPC4 cation channel; Q9QUQ5; HEK293 TRPC4beta/mu-opioid, Fluo4 calcium fluorescence; active compounds read high; B-score at 10 µM; 310,000 compounds, 0.49% hits;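 active = B-score above 5 SD of library B-scores, and initial fluorescence ratio not above library mean plus 5 SD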;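 also: positive B-score marks a calcium rise read as TRPC4 activation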
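Assay system: HEK293 stable line with TRPC4beta plus mu-opioid receptor. Times: dye 45 min RT, read 110 s. Measured by: kinetic Fluo4 calcium fluorescence. Measure: B score of integrated ratio. Controls: assay buffer as low control, maximal DAMGO as high control.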
TRPC6 act – mouse TRPC6 channel activation | HEK293-TRPC6 membrane potential dye fluorescence; active compounds read high | 310,000 compounds, 0.13% hits | AID 2550 | B-score at 10 µM;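 active = B-score of the integrated fluorescence ratio above library mean plus 3 SD, and starting fluorescence ratio within library mean plus 5 SD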;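 also: higher score means more depolarization so channel activation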
Target sequence (Q61143 whole entry, looked up): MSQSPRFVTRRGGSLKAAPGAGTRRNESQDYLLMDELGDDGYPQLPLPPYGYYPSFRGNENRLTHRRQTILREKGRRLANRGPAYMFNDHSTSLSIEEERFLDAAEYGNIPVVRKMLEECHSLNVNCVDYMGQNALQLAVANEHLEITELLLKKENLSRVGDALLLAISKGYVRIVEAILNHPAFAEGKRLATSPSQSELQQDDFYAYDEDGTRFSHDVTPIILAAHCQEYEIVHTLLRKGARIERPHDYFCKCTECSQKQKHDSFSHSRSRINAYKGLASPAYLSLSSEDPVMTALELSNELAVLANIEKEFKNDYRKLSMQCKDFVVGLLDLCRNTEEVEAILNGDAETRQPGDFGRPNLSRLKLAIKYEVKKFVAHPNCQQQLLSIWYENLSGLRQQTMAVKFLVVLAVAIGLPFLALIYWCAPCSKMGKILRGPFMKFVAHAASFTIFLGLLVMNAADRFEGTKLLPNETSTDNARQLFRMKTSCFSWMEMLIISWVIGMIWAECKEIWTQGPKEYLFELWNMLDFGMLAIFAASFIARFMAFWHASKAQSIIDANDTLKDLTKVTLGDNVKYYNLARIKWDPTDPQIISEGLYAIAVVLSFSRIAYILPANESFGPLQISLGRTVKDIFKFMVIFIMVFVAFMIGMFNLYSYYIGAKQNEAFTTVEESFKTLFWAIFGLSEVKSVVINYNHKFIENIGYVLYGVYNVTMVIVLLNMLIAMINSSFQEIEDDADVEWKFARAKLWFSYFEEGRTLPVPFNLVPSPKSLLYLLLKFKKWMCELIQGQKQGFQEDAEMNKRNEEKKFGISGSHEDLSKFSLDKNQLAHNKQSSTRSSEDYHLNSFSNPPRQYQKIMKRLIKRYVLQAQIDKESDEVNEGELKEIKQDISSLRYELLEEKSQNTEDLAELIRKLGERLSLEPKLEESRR
TRPC4 potent – allosterically enhances the mouse TRPC4 cation channel | Q9QUQ5 | HEK293 TRPC4beta/mu-opioid, DAMGO EC20, Fluo-4 Ca2+ flux; active compounds read high | B-score at 10 µM | 310,000 compounds, 0.42% hits;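 active = B-score of calcium response area above 5 SD of library B-scores, with initial fluorescence ratio within 5 SD of library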;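 also: B-score of integrated fluorescence ratio over time as area under calcium response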
TRPC6 inhibitor – inhibitors of mouse TRPC6 channel | Q61143 | HEK293-TRPC6, membrane potential dye, ACh-evoked depolarization; active compounds read low | B-score at 10 µM | 310,000 compounds, 1.1% hits;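 active = B-score under library mean minus 3 SD, initial fluorescence not abnormally high, positive integrated signal ratio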;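 also: B-score derived from integrated fluorescence ratio over the kinetic read; more negative B-score means stronger inhibition of depolarization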
hERG ctr – counter-screen for Kir2.1 inhibitors: effect on human hERG; shares compounds with Kir21 inh; hERG-expressing cells, thallium flux; inhibition, % at 10 µM; 320 compounds, 20% hits;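 also: host cells are CHO cells stably expressing hERG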
KCNK9 spec – tests whether Kir2.1 inhibitors also affect human KCNK9; shares compounds with Kir21 inh; KCNK9-expressing cells, ion flux inhibition; inhibition, % at 10 µM; 320 compounds, 5% hits
Kir2-1 patch inh – inhibitors of mouse Kir2.1 potassium channel; shares compounds with Kir21 inh; Kir2.1 cells, automated patch-clamp current inhibition; inhibition, % at 25 µM; 320 compounds, 71% hits
Starred values were filed as active, the others as inactive; i = inactive; . = no result shown. Unless noted, no rule for the calls is given here.

SMILES | TRPC4 inh | Kir21 inh | TRPC4 act | TRPC6 act | TRPC4 potent | TRPC6 inhibitor | hERG ctr | KCNK9 spec | Kir2-1 patch inh
O=S(=O)(c1ccccc1F)N1CCCc2ccccc21 | i | -6.1* | i | i | i | i | i | i | 32%*
CCCC(=O)Nc1ccc(C(=O)NNC(=S)NC(=O)c2cccs2)cc1 | i | 1.5 | i | i | i | i | . | . | .
CCOc1ccc(CN2CCC(Cc3ccccc3)CC2)cc1 | i | -5.8* | i | i | i | i | 68%* | i | 49%*
Cc1ccc(S(=O)(=O)NC(=O)c2cc(C)n(-c3ccc(N(C)C)cc3)c2C)cc1 | i | -0.22 | i | i | i | i | . | . | .
COc1ccc(Cl)c(N2CCN(CCCNC(=O)Nc3ccc(C)cc3)CC2)c1 | i | -6.3* | i | i | i | i | 70%* | i | 4.8%*
COc1cc(CNCCc2ccc(F)cc2)ccc1OCc1ccc(Cl)nc1 | -6* | -8.2* | i | i | i | i | 59%* | i | 56%*
CN1CCC(N(C)C(=O)c2cc(=O)c3ccccc3o2)CC1 | i | -0.06 | i | i | i | i | i | i | i
C[C@@H]1CN(C2CCN(Cc3nc(C(c4ccccc4)c4ccccc4)no3)CC2)C[C@H](C)O1 | i | 0.69 | i | i | i | i | . | . | .
Cc1ccsc1/C=C1/NC(=O)N(Cc2ccc(F)cc2)C1=O | i | 0.79 | i | i | i | i | . | . | .
C=CCc1cc(Cl)ccc1OCCOCCNC(C)CC (stereo not drawn) | i | -7* | i | i | i | i | i | i | 42%*
CSc1nc(NCc2ccco2)c2ccccc2n1 | i | 2 | i | i | i | i | . | . | .
CC(C)Cc1ccc([C@H](C)C(=O)O)cc1 | i | 0.29 | i | i | i | i | . | . | .
CC(C)(C)OC(=O)NCCc1nnc(SCc2ccc(Cl)cc2Cl)o1 | i | -8.9* | i | i | i | i | i | i | 48%*
COc1ccc(C(CCNC(C)c2ccccc2)C(C)C)cc1 (stereo not drawn) | i | -11* | i | i | i | i | i | i | 2.7%*
CCc1nc(C)cn1S(=O)(=O)c1cc(Cl)c(OC)cc1Cl | i | -10* | i | i | i | i | i | i | 51%*
Cc1cc2nc3n(c2cc1C)CCCN3 | i | 0.8 | i | i | i | i | . | . | .
CC/C(=N\NC(=O)c1cc(C2CC2)[nH]n1)c1ccccc1 | i | -0.52 | i | i | i | i | . | . | .
CC(=O)c1ccc(S(=O)(=O)N2CCC(NC(=O)c3ccccc3)CC2)cc1 | i | 0.7 | i | i | i | i | . | . | .
O=C(N/N=C/c1cccc(Oc2ccccc2)c1)c1cccc(O)c1 | i | -8.1* | i | i | i | i | i | i | 41%*
O=S(=O)(Nc1ccccc1N1CCOCC1)c1ccc(F)c(Cl)c1 | i | -12* | i | i | i | i | i | i | 2.6%*
Nc1nc(C2CC2)c(Sc2sc(N)nc2C2CC2)s1 | i | -8.2* | i | i | i | i | i | i | 6.1%*
CCn1c(COc2ccccc2)nnc1SCc1ccc(C#N)cc1 | i | -6.5* | i | i | i | i | i | i | 25%*
COc1cc(OC)c(OC)cc1CNc1cc(C)ccc1OC | i | -5.8* | i | i | i | i | i | i | 29%*
COc1ccc(Oc2nc(-c3ccccn3)ncc2OC)cc1 | i | 0.06 | i | i | i | i | . | . | .
COc1ccc(S(=O)(=O)N2CCc3ccccc32)cc1OC | i | -6.2* | i | i | i | i | i | i | 24%*
SMILES | TRPC4 inh | Kir21 inh | TRPC4 act | TRPC6 act | TRPC4 potent | TRPC6 inhibitor | hERG ctr | KCNK9 spec | Kir2-1 patch inh
COc1ccc(CNCc2cccc(Oc3ccccc3)c2)cc1 | -6* | -14* | i | i | i | i | i | i | 85%*
COc1ccc(-c2c[n+]3c(n2-c2ccccc2)CCCCC3)cc1 | i | -0.86 | i | i | i | i | . | . | .
O=C(CS(=O)(=O)c1ccc(F)cc1)NCCS(=O)(=O)c1ccccc1 | i | 0.06 | i | i | i | i | . | . | .
COc1cc(OC)c(C(=O)OC(C)C(=O)Nc2cccc(C(F)(F)F)c2)cc1OC (stereo not drawn) | i | -0.22 | i | i | i | i | . | . | .
CCOC(=O)N/N=C1\CCS(=O)(=O)c2ccc(Cl)cc21 | i | 2.1 | i | i | i | i | . | . | .
COc1ccccc1Nc1nc(N)nc(CN2CCC(C)CC2)n1 | i | -0.72 | i | i | i | i | . | . | .
OCc1cc(C(O)CNCCCCCCOCCCCc2ccccc2)ccc1O (stereo not drawn) | i | -5.3* | i | i | i | i | i | i | 23%*
CC(CCc1ccc(O)cc1)NC1c2ccccc2-c2ccccc21 (stereo not drawn) | i | -14* | i | i | i | i | 60%* | i | i
Nc1nccnc1C(=O)OCC(=O)Nc1ccc2[nH]c(=O)[nH]c2c1 | i | -0.45 | i | i | i | i | . | . | .
CSc1ccc(S(=O)(=O)NC(C)c2ccccc2)cc1 (stereo not drawn) | i | -7.3* | i | i | i | i | i | i | 63%*
C=CCNC(=S)N1CCN(Cc2ccc3c(c2)OCO3)CC1 | i | -0.9 | i | i | i | i | . | . | .
CCOc1cc(S(=O)(=O)NCc2ccc3c(c2)OCO3)c(C)cc1C | i | -6.6* | i | i | i | i | i | i | 10%*
Cc1ccccc1OCCSc1nnc(C)n1-c1ccccc1 | i | -6.7* | i | i | i | i | i | i | 54%*
COc1ccccc1/C=C/C=N/N1CCN(Cc2ccccc2)CC1 | i | 0.87 | i | i | i | i | . | . | .
Cc1nc(CCNC(=O)CC2C(=O)NCCN2CC(C)C)nc2c1CCC2 (stereo not drawn) | i | 0.74 | i | i | i | i | . | . | .
COc1ccc(F)cc1S(=O)(=O)N1CC(C)CC(C)C1 (stereo not drawn) | i | -6.2* | i | i | i | i | i | i | 37%*
